# ChEMBL document CHEMBL1124344, “5-Piperazinylalkyl-2(3H)-oxazolones with neuroleptic activity” (J Med Chem, 1989)
# Legend:
# [1] = test system: Rattus norvegicus; assay: Antagonistic activity against apomorphine-induced stereotypy in rats, by administering perorally at a dose of 60 mg/kg; format: functional; conditions: route oral
# Summary of the method: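 Male rats fasted overnight and given oral doses in arabic gum suspension (10 mL/kg) 1 h, or 1 and 5 h, before challenge. Apomorphine 3 mg/kg iv, with stereotypy observed 20 min later. ED50 is the dose inhibiting stereotypy in 50% of rats, per Janssen's method. Parenthetical entries give the maximal dose and percent activity.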
# [2] = test system: Mus musculus; assay: Inhibition of spontaneous motor activity in mice, by administering perorally; format: functional; conditions: po
# Summary of the method: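 Mice in groups of five were dosed orally with gum arabic suspensions at 10 mL/kg after an overnight fast, with a vehicle control group. Locomotion was counted for 10 min in a photocell activity cage, in at least two groups per dose. ED50, by probit analysis, is the dose giving 50% inhibition against controls.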
# [3] = test system: Rattus norvegicus; assay: Activity to evoke catalepsy in rats, by administering perorally at a dose of 60 mg/kg; format: functional; conditions: route oral
# Summary of the method: (§1)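 Rats fasted overnight and given oral doses in arabic gum suspension (10 mL/kg), 1 h before screening or 1 and 5 h before profile testing. Forelegs placed on a horizontal bar 7 cm high, three times at 5-min intervals. Immobility of at least 15 s counts as catalepsy. ED50 is the dose giving catalepsy in 50% of rats, by probit analysis. Parenthetical entries give the maximal dose and percent activity.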
# [4] = test system: Mus musculus; assay: Inhibition of amphetamine-induced hypermobility in mice following p.o. administration.; format: functional; conditions: po
# Summary of the method: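 Compounds were given orally to male mice (gum arabic suspension, 10 mL/kg, fasted) in groups of five. Amphetamine 4 mg/kg ip followed 30 min later. After another 10 min, motility was recorded for 15 min with a photocell actophotometer. ED50, by probit analysis, is the dose giving 50% reduction against controls.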
# [5] = Lethal dose in mice (LD50) following i.p. dosing; format: toxicity, organism-based; conditions: mouse, in vivo, ip
# Summary of the method: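 Acute toxicity tested in mice by the intraperitoneal route. LD50 is the dose killing 50% of treated mice, computed by Finney probit analysis; values are approximate.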
# [6] = test system: Rattus norvegicus; assay: Antagonistic activity against apomorphine-induced stereotypy in rats, by administering perorally at a dose of 80 mg/kg; conditions: po, read-out: Inhibition
# [7] = test system: Rattus norvegicus; assay: Inhibition against conditioned avoidance response, after 5 hour of peroral administration in rats at a dose of 20 mg/kg; conditions: po, read-out: Inhibition
# [8] = organism: Rattus norvegicus; assay: animal or person; conditions: po, read-out: Inhibition
# [9] = test system: Rattus norvegicus; assay: Antagonistic activity against apomorphine-induced stereotypy, after 1 hour of peroral administration in rats at a dose of 80 mg/kg; conditions: po, read-out: Inhibition
# [10] = test system: Mus musculus; assay: Suppression of aggressive behavior, after 5 hour of peroral administration in mouse at a dose of 10 mg/kg; format: functional; conditions: route oral
# Summary of the method: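 Male mice made aggressive by about 1 month of isolation in individual black cages plus weekly testosterone cyclopentylpropionate 250 mg/kg sc. Pairs preselected for aggressiveness shortly before oral dosing 1 or 5 h beforehand; attack on a nonisolated male within 15 min scored. ED50 is the dose suppressing aggression in 50% of animals.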
# [11] = test system: Mus musculus; assay: Inhibition against apomorphine-induced climbing, after 1 hour of peroral administration in mouse; format: functional; conditions: po
# Summary of the method: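 Mice were dosed orally (gum arabic suspension, 10 mL/kg, fasted), then given apomorphine 1 mg/kg sc and placed in cylindrical cages with vertical metal bars. Climbing was scored 0 for four paws on the floor, 1 for forefeet on the wall, 2 for four paws on the wall. ED50 is the dose halving the control score.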
# [12] = test system: Mus musculus; assay: Inhibitory activity against tremorine-induced tremors, after 1 hour of peroral administration in mouse; format: functional; conditions: po
# Summary of the method: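 Male mice given oral drug, then tremorine 20 mg/kg ip 1 h later; central tremor and peripheral salivation recorded. ED50 is the dose protecting 50% of animals from tremorine effects, by probit analysis.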
# [13] = test system: Mus musculus; assay: Antagonistic activity against amphetamine-induced hypermotility, after 1 hour of peroral administration in mouse; format: functional; conditions: po
# Summary of the method: (§2)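 Male mice in groups of five, fasted overnight, given oral drug in arabic gum suspension (10 mL/kg) 1 or 5 h ahead. Amphetamine 4 mg/kg ip given 30 min after drug. Ten minutes later locomotion is recorded for 15 min in a photocell actophotometer. ED50 is 50% reduction versus control hypermotility, by probit analysis. Parenthetical entries give the maximal dose and percent activity.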
# [14] = test system: Rattus norvegicus; assay: Activity to evoke catalepsy, after 1 hour of peroral administration in rats; format: functional; conditions: po; summary of the method: as §1
# [15] = test system: Rattus norvegicus; assay: Body weight gain, after 1 hour of peroral administration in rats; format: functional; conditions: po
# Summary of the method: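 Female rats (250–280 g), individually caged, on 22-h food deprivation with pellets 10–12 a.m.; weighed before and after eating. After 30–40 days training, oral drug given 1 h before the 2-h feeding. Weight gain expressed as percent of the two preceding control days; ED50 is the dose giving 50% reduction.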
# [16] = test system: Mus musculus; assay: Anticonvulsant activity against pentylenetetrazole-induced convulsions, after 5 hour of peroral administration in mouse at a dose of 40 mg/kg; format: functional; conditions: route oral
# Summary of the method: (§3)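 Male mice dosed orally (arabic gum, 10 mL/kg) 1 or 5 h before challenge with tryptamine 100 mg/kg iv, pentylenetetrazol 110 mg/kg ip, or maximal electroshock. Protection means no bilateral forepaw clonic seizures and head twitches (tryptamine) or no tonic hind-limb extension (others). ED50 protects 50% of mice.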
# [17] = test system: Rattus norvegicus; assay: Inhibition against conditioned avoidance response, after 1 hour of peroral administration in rats; format: functional; conditions: po
# Summary of the method: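 Male rats were trained in a shuttle box to avoid grid-floor shock by crossing compartments during a warning period. Dosing was oral as a gum arabic suspension at 10 mL/kg after an overnight fast. Percent inhibition was computed against a pretraining test. ED50 is the dose giving 50% inhibition.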
# [18] = test system: Mus musculus; assay: Anticonvulsant activity against electroshock-induced convulsions, after 1 hour of peroral administration in mouse at a dose of 26 mg/kg; format: functional; conditions: route oral; summary of the method: as §3
# [19] = test system: Rattus norvegicus; assay: Antagonistic activity against amphetamine-induced stereotypy, after 1 hour of peroral administration in rats at a dose of 20 mg/kg; conditions: po, read-out: Inhibition
# [20] = test system: Mus musculus; assay: Inhibition of spontaneous motor activity, after 5 hour of peroral administration in mouse; format: functional; conditions: po
# Summary of the method: (§4)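 Mice fasted overnight, then dosed orally with compound (weighed as base) suspended in arabic gum, 10 mL/kg, with vehicle controls; 1 h pretreatment for screening tests, 1 or 5 h for others. Groups of five; locomotor activity counted 10 min in photocell activity cage, at least two groups per dose. ED50 = dose giving 50% inhibition versus controls, by probit analysis.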
# [21] = test system: Mus musculus; assay: Anticonvulsant activity against tryptamine-induced convulsions, after 1 hour of peroral administration in mouse; format: functional; conditions: po
# Summary of the method: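 Compounds were dosed as bases suspended in arabic gum at 10 mL/kg orally, after an overnight fast, with vehicle controls. Protection meant no bilateral forepaw clonic seizures or head twitches (tryptamine), or no tonic hind-limb extension (the other two). ED50 is the dose protecting 50%, by probit analysis.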
# [22] = test system: Mus musculus; assay: Antagonistic activity against amphetamine-induced Hypermobility in mouse by administering perorally; format: functional; conditions: po; summary of the method: as §2
# [23] = test system: Mus musculus; assay: Activity of inclined screen in mouse, after 1 hour of peroral administration in mouse; format: functional
# Summary of the method: (§5)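 Male mice placed for 1 h on a wire screen inclined 60°, just after oral dosing and 4 h later; ataxic or relaxed mice slide off. Fasted overnight, 10 per dose, vehicle controls. Compounds weighed as bases, suspended in arabic gum, 10 mL/kg orally; ED50 by Finney probit analysis.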
# [24] = test system: Mus musculus; assay: Inhibitory activity against tremorine-induced salivation, after 1 hour of peroral administration in mouse; format: functional; conditions: po
# Summary of the method: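 Male mice fasted overnight, dosed orally with arabic gum suspension (10 mL/kg) 1 or 5 h before test, vehicle controls included. Tremorine 20 mg/kg ip given 1 h after compounds; central (tremor) and peripheral (salivation) parasympathetic signs recorded. ED50 = dose protecting 50% of animals, by probit analysis.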
# [25] = test system: Mus musculus; assay: Suppression of aggressive behavior, after 1 hour of peroral administration in mouse; format: functional; conditions: po
# Summary of the method: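 Male mice made aggressive by isolation in individual black cages for about 1 month plus weekly testosterone cyclopentylpropionate 250 mg/kg sc; pairs preselected for attack on a nonisolated male within 15 min. Oral dosing (arabic gum, 10 mL/kg) 1 or 5 h before test, overnight fast. ED50 = dose suppressing aggression in 50% of animals, probit analysis.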
# [26] = test system: Mus musculus; assay: Potentiation against pentobarbital-induced sleeping, after 1 hour of peroral administration in mouse; format: functional; conditions: po
# Summary of the method: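 Female mice fasted overnight, dosed orally 1 or 5 h beforehand as arabic gum suspension, 10 mL/kg, with vehicle controls. Subhypnotic pentobarbital 10 mg/kg iv; 3 min later placed on back, effect scored as complete loss of righting reflex for at least 15 s. ED50 = dose producing this in 50% of mice, probit analysis.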
# [27] = test system: Mus musculus; assay: Inhibition of spontaneous motor activity in mouse, by administering perorally; format: functional; conditions: po; summary of the method: as §4
# [28] = test system: Rattus norvegicus; assay: Antagonistic activity against apomorphine-induced stereotypy, after 5 hour of peroral administration in rats at a dose of 80 mg/kg; conditions: po, read-out: Inhibition
# [29] = test system: Mus musculus; assay: Anticonvulsant activity against pentylenetetrazole-induced convulsions, after 1 hour of peroral administration in mouse at a dose of 40 mg/kg; format: functional; conditions: route oral; summary of the method: as §3
# [30] = test system: Mus musculus; assay: Effect on skeletal muscle tone, after 1 hour of peroral administration in mouse; format: functional; conditions: Muscle tissue, po
# Summary of the method: (§6)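 Male mice suspended by forepaws from a 1.8-mm wire stretched 15 cm above a plane. Trained normal mice touch the wire with a hind paw within 2 s (traction) and hang at least 1 min (suspension). Oral dosing 1 or 5 h before. ED50 is the dose making 50% of mice fall without traction and suspension.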
# [31] = test system: Mus musculus; assay: Inhibition of spontaneous motor activity, after 1 hour of peroral administration in mouse; format: functional; conditions: po; summary of the method: as §4
# [32] = test system: Mus musculus; assay: Antagonistic activity against amphetamine-induced hypermotility, after 5 hour of peroral administration in mouse; format: functional; conditions: po; summary of the method: as §2
# [33] = test system: Mus musculus; assay: Inhibitory activity against tremorine-induced tremors, after 5 hour of peroral administration in mouse; format: functional; conditions: po
# [34] = test system: Mus musculus; assay: Contractile activity in skeletal muscles, after 1 hour of peroral administration in mouse; format: functional; conditions: Muscle tissue, po
# Summary of the method: (§7)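 Male mice were placed for 1 h on a 60° inclined wire screen just after dosing and 4 h later. In a second test, trained mice hung by the forepaws from a horizontal 1.8 mm wire 15 cm up; normal mice touch it with a hind paw within 2 s and stay ≥1 min. ED50 is the dose making 50% fall. Dosing was oral in gum arabic suspension at 10 mL/kg after an overnight fast.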
# [35] = test system: Rattus norvegicus; assay: Antagonistic activity against amphetamine-induced stereotypy, after 5 hour of peroral administration in rats at a dose of 20 mg/kg; conditions: po, read-out: Inhibition
# [36] = test system: Mus musculus; assay: Effect on skeletal muscle tone, after 5 hour of peroral administration in mouse; format: functional; conditions: Muscle tissue, po; summary of the method: as §7
# [37] = test system: Mus musculus; assay: Activity of inclined screen in mouse, after 5 hour of peroral administration in mouse; format: functional; summary of the method: as §5
# [38] = test system: Mus musculus; assay: Contractile activity in skeletal muscles, after 5 hour of peroral administration in mouse at a dose of 40 mg/kg; format: functional; conditions: Muscle tissue, route oral; summary of the method: as §6
# [39] = test system: Mus musculus; assay: Anticonvulsant activity against tryptamine-induced convulsions, after 5 hour of peroral administration in mouse at a dose of 40 mg/kg; format: functional; conditions: route oral; summary of the method: as §3
smiles,measurement,setting,value
Cc1ccccc1N1CCN(CCc2oc(O)nc2-c2ccc(F)cc2)CC1,inhibition in vivo at 60 mg/kg,[1],0%
same,ED50,[2],6.3 mg/kg
same,inhibition in vivo at 60 mg/kg,[3],0%
same,ED50,[4],8.6 mg/kg
same,LD50,[5],250 mg/kg
CN1CCN(C2=Nc3cc(Cl)ccc3Nc3ccccc32)CC1 [CLOZAPINE],inhibition in vivo at 80 mg/kg,[6],30%
same,inhibition in vivo at 20 mg/kg,[7],0%
same,inhibition in vivo at 26 mg/kg,[8],37%
same,inhibition in vivo at 80 mg/kg,[9],30%
same,inhibition in vivo at 10 mg/kg,[10],0%
same,ED50,[11],12 mg/kg
same,ED50,[12],30 mg/kg
same,ED50,[13],4.5 mg/kg
same,ED50,[14],34 mg/kg
same,ED50,[15],8 mg/kg
same,inhibition in vivo at 40 mg/kg,[16],0%
same,ED50,[17],8.6 mg/kg
same,inhibition in vivo at 26 mg/kg,[18],37%
same,inhibition in vivo at 20 mg/kg,[19],20%
same,ED50,[20],23 mg/kg
same,ED50,[21],10.3 mg/kg
same,ED50,[22],4.5 mg/kg
same,ED50,[23],9.3 mg/kg
same,ED50,[24],6.9 mg/kg
same,ED50,[25],3.5 mg/kg
same,ED50,[26],6.6 mg/kg
same,ED50,[27],4.2 mg/kg
same,inhibition in vivo at 80 mg/kg,[28],0%
same,inhibition in vivo at 40 mg/kg,[29],0%
same,ED50,[30],9.2 mg/kg
same,ED50,[31],4.2 mg/kg
same,ED50,[32],20.1 mg/kg
same,ED50,[33],30 mg/kg
same,ED50,[34],40 mg/kg
same,inhibition in vivo at 20 mg/kg,[35],0%
same,ED50,[36],30 mg/kg
same,ED50,[37],18.8 mg/kg
same,LD50,[5],100 mg/kg
same,inhibition in vivo at 40 mg/kg,[38],10%
same,inhibition in vivo at 40 mg/kg,[39],0%
